# Results reported in ChEMBL document CHEMBL4346663, “N-Cinnamoylanthranilates as human TRPA1 modulators: Structure-activity relationships and channel binding sites” (Eur J Med Chem, 2019).
# Calls of active or inactive are those of the source. The calls are words filed in the database; no cut-off is given here.
# Assays:
# [1] = Dissociation constant, pKa of the compound at pH 7.4; assay type: physicochemical
# [2] = target: T1, Transient receptor potential cation channel subfamily A member 1 (Homo sapiens, UniProt O75762); assay: Agonist activity at human TRPA1 expressed in HEK293 cells assessed as increase in calcium influx at 3 uM by Fluo-4-AM dye based fluorescence assay relative to calcimycin; assay type: cell-based
# T1 sequence (O75762 whole entry): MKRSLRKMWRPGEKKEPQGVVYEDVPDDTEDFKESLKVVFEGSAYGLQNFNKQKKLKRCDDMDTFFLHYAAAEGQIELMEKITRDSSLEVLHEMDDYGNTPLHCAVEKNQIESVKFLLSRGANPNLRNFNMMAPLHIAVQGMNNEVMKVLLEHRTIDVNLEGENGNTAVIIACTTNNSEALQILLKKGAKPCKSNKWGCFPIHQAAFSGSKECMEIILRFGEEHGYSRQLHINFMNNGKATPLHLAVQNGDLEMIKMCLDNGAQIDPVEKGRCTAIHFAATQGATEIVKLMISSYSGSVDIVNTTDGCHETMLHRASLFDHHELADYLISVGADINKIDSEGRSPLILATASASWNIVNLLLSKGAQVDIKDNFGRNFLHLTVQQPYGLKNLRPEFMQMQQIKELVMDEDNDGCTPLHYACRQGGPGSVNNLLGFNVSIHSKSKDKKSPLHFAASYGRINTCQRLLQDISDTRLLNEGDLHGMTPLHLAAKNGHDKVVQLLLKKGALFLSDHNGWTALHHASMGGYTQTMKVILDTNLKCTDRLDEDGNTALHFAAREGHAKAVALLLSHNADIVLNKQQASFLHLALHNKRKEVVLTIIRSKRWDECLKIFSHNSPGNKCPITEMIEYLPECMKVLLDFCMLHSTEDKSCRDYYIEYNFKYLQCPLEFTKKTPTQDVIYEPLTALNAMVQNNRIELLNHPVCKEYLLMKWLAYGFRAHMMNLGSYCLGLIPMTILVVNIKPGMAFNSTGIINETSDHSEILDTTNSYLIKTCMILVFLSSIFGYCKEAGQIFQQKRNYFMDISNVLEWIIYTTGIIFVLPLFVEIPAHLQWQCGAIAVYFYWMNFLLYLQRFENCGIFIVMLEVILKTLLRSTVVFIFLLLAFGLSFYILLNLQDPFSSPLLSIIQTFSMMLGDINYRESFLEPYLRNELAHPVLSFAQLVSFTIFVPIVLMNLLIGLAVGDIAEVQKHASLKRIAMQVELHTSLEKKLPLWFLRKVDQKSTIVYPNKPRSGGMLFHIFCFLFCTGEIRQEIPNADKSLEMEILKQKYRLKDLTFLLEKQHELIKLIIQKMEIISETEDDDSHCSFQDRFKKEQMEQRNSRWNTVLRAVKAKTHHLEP
# Procedure, shortened: (§1)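 Stably transfected hTRPA1- or hTRPM8-HEK293 cells on poly-D-lysine plates for 48 h, loaded with Fluo-4AM (2 µM, 45 min, dark, room temperature), in isotonic HEPES buffer pH 7.4. FlexStation 240 s run: 20 s baseline, compound added, calcimycin added at 180 s. ΔRFU expressed as % calcimycin, DMSO-subtracted. Screening N = 3. Dose-response curves fitted for logEC50 (N = 3 in duplicate or triplicate).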
# [3] = target: T2, Transient receptor potential cation channel subfamily M member 8 (Homo sapiens, UniProt Q7Z2W7); assay: Antagonist activity at human TRPM8 expressed in HEK293 cells assessed as increase in calcium influx at 3 uM incubated for 10 mins prior to WS5 challenge by Fluo-4-AM dye based fluorescence assay relative to WS5; assay type: cell-based; parameters: scale not given: the % may be the effect or the level left
# Procedure, shortened: (§2)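 hTRPM8-HEK293 cells loaded with Fluo-4AM (2 µM, 45 min). Test compound pre-incubated 10 min before WS5 standard agonist. FlexStation fluorescence at 485/538 nm. ΔRFU given as % of WS5 response after DMSO vehicle subtraction. N = 3. IC50 from dose-response curves.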
# Target sequence in this assay (Q7Z2W7 whole entry, looked up): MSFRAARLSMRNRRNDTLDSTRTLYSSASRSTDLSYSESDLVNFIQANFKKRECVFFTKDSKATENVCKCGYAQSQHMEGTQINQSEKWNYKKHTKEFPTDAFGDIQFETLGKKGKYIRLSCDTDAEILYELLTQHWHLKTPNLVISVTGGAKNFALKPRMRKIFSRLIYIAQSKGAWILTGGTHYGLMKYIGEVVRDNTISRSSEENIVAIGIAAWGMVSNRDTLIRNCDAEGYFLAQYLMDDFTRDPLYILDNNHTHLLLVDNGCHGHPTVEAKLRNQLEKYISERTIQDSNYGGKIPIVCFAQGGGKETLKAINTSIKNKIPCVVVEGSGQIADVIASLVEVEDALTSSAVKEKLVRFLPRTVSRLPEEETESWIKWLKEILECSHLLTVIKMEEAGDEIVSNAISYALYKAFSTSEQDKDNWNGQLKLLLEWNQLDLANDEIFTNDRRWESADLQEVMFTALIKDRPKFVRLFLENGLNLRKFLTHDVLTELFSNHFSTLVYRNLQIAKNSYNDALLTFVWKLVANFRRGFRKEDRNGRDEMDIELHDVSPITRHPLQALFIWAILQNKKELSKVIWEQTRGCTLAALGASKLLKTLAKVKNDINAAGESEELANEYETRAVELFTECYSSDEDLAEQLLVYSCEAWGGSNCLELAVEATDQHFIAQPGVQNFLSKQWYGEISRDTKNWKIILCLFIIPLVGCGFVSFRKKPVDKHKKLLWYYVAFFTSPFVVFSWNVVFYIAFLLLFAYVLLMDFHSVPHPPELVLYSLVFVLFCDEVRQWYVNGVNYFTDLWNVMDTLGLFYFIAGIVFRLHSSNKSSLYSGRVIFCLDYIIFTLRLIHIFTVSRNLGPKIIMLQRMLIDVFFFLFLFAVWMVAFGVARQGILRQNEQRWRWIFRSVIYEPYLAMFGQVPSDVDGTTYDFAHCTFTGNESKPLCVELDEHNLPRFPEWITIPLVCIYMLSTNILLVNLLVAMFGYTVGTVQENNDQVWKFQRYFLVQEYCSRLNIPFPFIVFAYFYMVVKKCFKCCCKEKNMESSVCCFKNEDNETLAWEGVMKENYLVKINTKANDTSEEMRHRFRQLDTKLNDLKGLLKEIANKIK
# [4] = target: T1, Transient receptor potential cation channel subfamily A member 1; assay: Antagonist activity at human TRPA1 expressed in HEK293 cells assessed as increase in calcium influx at 3 uM incubated for 10 mins prior to CA challenge by Fluo-4-AM dye based fluorescence assay […]; assay type: cell-based
# [5] = target: T2, Transient receptor potential cation channel subfamily M member 8; assay: Agonist activity at human TRPM8 expressed in HEK293 cells assessed as increase in calcium influx at 3 uM by Fluo-4-AM dye based fluorescence assay relative to calcimycin; assay type: cell-based; procedure, shortened: as §1
# Target sequence in this assay (Q7Z2W7 whole entry, looked up): as above
# [6] = target: T2, Transient receptor potential cation channel subfamily M member 8; assay: Antagonist activity at human TRPM8 expressed in HEK293 cells assessed as increase in calcium influx at 100 uM incubated for 10 mins prior to WS5 challenge by Fluo-4-AM dye based fluorescence assay relative to WS5; assay type: cell-based; parameters: scale not given: the % may be the effect or the level left; procedure, shortened: as §2
# Target sequence in this assay (Q7Z2W7 whole entry, looked up): as above
# [7] = target: T2, Transient receptor potential cation channel subfamily M member 8; assay: Agonist activity at human TRPM8 expressed in HEK293 cells assessed as increase in calcium influx at 100 uM by Fluo-4-AM dye based fluorescence assay relative to calcimycin; assay type: cell-based; procedure, shortened: as §1
# Target sequence in this assay (Q7Z2W7 whole entry, looked up): as above
# [8] = target: T1, Transient receptor potential cation channel subfamily A member 1; assay: Antagonist activity at human TRPA1 expressed in HEK293 cells assessed as increase in calcium influx at 100 uM incubated for 10 mins prior to CA addition by Fluo-4-AM dye based fluorescence assay relative to CA; assay type: cell-based; parameters: scale not given: the % may be the effect or the level left
# Procedure, shortened: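 hTRPA1-HEK293 cells loaded with Fluo-4AM (2 µM). Compound pre-incubated 10 min, then cinnamaldehyde standard agonist added. FlexStation read, ex 485/em 538 nm. ΔRFU normalized to the CA response set at 100 % after DMSO vehicle subtraction. N = 3. logIC50 taken from dose-response fits.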
# [9] = target: T2, Transient receptor potential cation channel subfamily M member 8; assay: Agonist activity at human TRPM8 expressed in HEK293 cells assessed as increase in calcium influx at 30 uM by Fluo-4-AM dye based fluorescence assay relative to calcimycin; assay type: cell-based; procedure, shortened: as §1
# Target sequence in this assay (Q7Z2W7 whole entry, looked up): as above
# [10] = target: T1, Transient receptor potential cation channel subfamily A member 1; assay: Agonist activity at human TRPA1 expressed in HEK293 cells assessed as increase in calcium influx at 30 uM by Fluo-4-AM dye based fluorescence assay relative to calcimycin; assay type: cell-based; procedure, shortened: as §1
# [11] = system: Transient receptor potential cation channel subfamily A member 1 (Homo sapiens), O75762 [F909A]; assay: Agonist activity at human TRPA1 Phe909Ala mutant expressed in HEK293 cells assessed as Ca2+ influx at 10 uM by fluorescence assay; assay type: cell-based
# Sequence of Transient receptor potential cation channel subfamily A member 1 (Homo sapiens), O75762 [F909A] (O75762 whole entry F909A): as the sequence (O75762 whole entry) above, with F909A counted along it
# Procedure, shortened: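 HEK293 cells stably expressing hTRPA1 point mutants (C621A, F909A or F944A), single-cell cloned under G418 selection. Cells plated on poly-D-lysine for 48 h, loaded with Fluo-4AM 2 µM for 45 min at room temperature. FlexStation read (ex 485/em 538 nm): 20 s baseline, compound added, calcimycin added at 180 s. Response expressed as % calcimycin from ΔRFU, vehicle-subtracted, and compared with wild-type hTRPA1 cells.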
# [12] = target: T1, Transient receptor potential cation channel subfamily A member 1; assay: Antagonist activity at human TRPA1 expressed in HEK293 cells assessed as inhibition of CA-induced increase in calcium influx incubated for 10 mins prior to CA addition by Fluo-4-AM dye based fluorescence assayy; assay type: cell-based
# [13] = target: T2, Transient receptor potential cation channel subfamily M member 8; assay: Antagonist activity at human TRPM8 expressed in HEK293 cells assessed as inhibition in WS5-induced increase in calcium influx incubated for 10 mins prior to WS5 challenge by Fluo-4-AM dye based fluorescence assay; assay type: cell-based; procedure, shortened: as §2
# Target sequence in this assay (Q7Z2W7 whole entry): as the sequence (Q7Z2W7 whole entry, looked up) above
# [14] = target: T1, Transient receptor potential cation channel subfamily A member 1; assay: Agonist activity at human TRPA1 expressed in HEK293 cells assessed as increase in calcium influx by Fluo-4-AM dye based fluorescence assay; assay type: cell-based; details: read-out: EC50; procedure, shortened: as §1
# [15] = system: Transient receptor potential cation channel subfamily A member 1 (Homo sapiens), O75762 [F909A]; assay: Agonist activity at human TRPA1 Phe909Ala mutant expressed in HEK293 cells assessed as Ca2+ influx at 100 uM by fluorescence assay; assay type: cell-based
# Procedure, shortened: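 HEK293 cells stably expressing hTRPA1 point mutants, made by FuGENE 6 transfection, G418 (0.5 mg ml-1) selection and single-cell cloning, grown in DMEM with 25 mM HEPES, 10% FBS and geneticin. Ca2+ influx was read by Fluo dye fluorescence at room temperature, with calcimycin added at the end. Response was ΔRFU as % of calcimycin, with the DMSO vehicle subtracted.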
SMILES,pKa [1],Activity [6] [%],Activity [7],Activity [8] [%],Activity [9],Activity [10] [%],other results
COC(=O)c1ccccc1NC(=O)/C=C/c1ccc(F)cc1,13.9,,,,,,Activity [2]: 34%; Activity [3]: 85%
COC(=O)c1ccccc1NC(=O)/C=C/c1ccccc1,13.9,,,,,,Activity [2]: 22%; Activity [4]: inactive; Activity [5]: inactive; Activity [3]: 61%
O=C(/C=C/c1ccccc1)Nc1ccccc1C(=O)O,3.5,48,inactive,42,inactive,24,
C=CCN=C=S,,,,,,,Activity [11]: Active
COC(=O)c1ccccc1NC(=O)/C=C/c1ccc([N+](=O)[O-])cc1,13.6,,,,,,
CN(C)c1ccc(/C=C/C(=O)Nc2ccccc2C(=O)O)cc1,3.5,,inactive,,,,
O=C(O)C1CCCCN1C(=O)/C=C/c1ccccc1 (racemic),3.3,72,inactive,71,inactive,7,
COc1ccccc1/C=C/C(=O)Nc1ccccc1C(=O)O,3.4,32,inactive,14,inactive,33,IC50 [12]: 51 µM; IC50 [13]: 41 µM; EC50 [14]: 75 µM
Cc1ccc(C(C)C)c(O)c1,,,,,,,Activity [15]: Active
CCOc1cc(/C=C/C(=O)Nc2ccccc2C(=O)O)ccc1O,3.5,73,inactive,34,inactive,5,IC50 [12]: 106 µM
COc1ccc(/C=C/C(=O)Nc2ccccc2C(=O)O)cc1OC,3.5,65,inactive,56,inactive,6,IC50 [12]: 126 µM
O=C(Nc1ccccc1C(=O)O)/C(=C/c1ccccc1)c1ccccc1,3.4,,34%,22,14%,66,Activity [11]: Active; EC50 [14]: 11 µM
COc1ccc(CCC(=O)Nc2ccccc2C(=O)O)cc1,3.5,57,inactive,74,inactive,6,
COC(=O)c1ccccc1NC(=O)/C=C/c1ccc(Br)cc1,13.8,,,,,,Activity [2]: 41%; Activity [3]: 79%
COC(=O)c1ccccc1NC(=O)/C=C/c1ccc(C)cc1,13.9,,,,,,Activity [2]: 28%; Activity [3]: 88%
O=C(/C=C/c1ccc([N+](=O)[O-])cc1)Nc1ccccc1C(=O)O,3.4,39,inactive,33,inactive,25,EC50 [14]: 219 µM
COC(=O)c1ccccc1NC(=O)/C=C/c1ccc(OC(C)=O)c(OC(C)=O)c1,13.6,,,,,,Activity [2]: 12%; Activity [3]: 102%
O=C(/C=C/c1ccc(O)c(O)c1)Nc1ccccc1C(=O)O,3.5,,inactive,,,,
